In ChEMBL document CHEMBL2146475, “A novel bitriazolyl acyclonucleoside endowed with dual antiproliferative and immunomodulatory activity” (J Med Chem, 2012):
Activity calls are given as the source filed them. No cut-off for these calls is given here.

Tests used:
[1] = test system: MIA PaCa-2; test: Cytotoxicity against multidrug-resistant human MIAPaCa2 cells assessed as cell viability at 50 uM after 48 hrs by MTT assay; format: functional, cell-based
In short: (§1)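 Cells left untreated or incubated at 50 μM for 48 h, with gemcitabine 50 μM as reference. Viability read by MTT.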

[2] = test system: MIA PaCa-2; test: Cytotoxicity against multidrug-resistant human MIAPaCa2 cells assessed as cell viability after 48 hrs by MTT assay; format: functional, cell-based
In short: (§2)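 Cells left untreated or incubated with compound over 50 nM to 200 μM for 48 h. Viability read by MTT. Values are mean SE of three independent experiments, and IC50 is taken from the dose-response curves.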

[3] = test system: Capan-2; test: Cytotoxicity against human Capan2 cells assessed as cell viability after 48 hrs by MTT assay; format: functional, cell-based; in short: as §2
[4] = test system: PC-3; test: Cytotoxicity against human PC3 cells assessed as cell viability after 48 hrs by MTT assay; format: functional, cell-based; in short: as §2
[5] = test system: PC-3; test: Cytotoxicity against human PC3 cells assessed as cell viability at 50 uM after 48 hrs by MTT assay; format: functional, cell-based; in short: as §1
[6] = test system: MIA PaCa-2; test: Induction of apoptosis in multidrug-resistant human MIAPaCa2 cells assessed as increase in DNA/histone nucleosome release after 48 hrs by ELISA relative to control; format: functional
In short: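 MiaPaCa-2 cells treated 48 h, with untreated and gemcitabine references. Cytoplasmic DNA/histone nucleosome release detected by ELISA and compared with untreated cells. Run in triplicate.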

[7] = test system: MIA PaCa-2; test: Induction of apoptosis in multidrug-resistant human MIAPaCa2 cells assessed as necrotic cells after 48 hrs using AnnexinV-FITC conjugated 7- AAD staining by flow cytometry (reference value: 0.17%); format: functional
[8] = test system: PANC-1; test: Cytotoxicity against human PANC1 cells assessed as cell viability after 48 hrs by MTT assay; format: functional, cell-based; in short: as §2
[9] = test system: MCF7; test: Cytotoxicity against human MCF7 cells assessed as cell viability at 50 uM after 48 hrs by MTT assay; format: functional, cell-based; in short: as §1
[10] = test system: HeLa; test: Cytotoxicity against human HeLa cells assessed as cell viability after 48 hrs by MTT assay; format: functional, cell-based; in short: as §2
[11] = test system: Dendritic cell; test: Immunostimulatory activity against TLR3-deficient C57BL/6 mouse bone marrow dendritic cells assessed as increase in IL-12p40 level at 3 to 10 uM after 24 hrs by ELISA; format: functional, cell-based
In short: (§3)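 Bone marrow dendritic cells from wild-type, TLR3−/−, TLR7−/− and TLR9−/− mice, left untreated or stimulated with different doses for 24 h. IL-12p40 protein in culture supernatants measured by ELISA.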

[12] = test system: Dendritic cell; test: Immunostimulatory activity against TLR7-deficient C57BL/6 mouse bone marrow dendritic cells assessed as increase in IL-12p40 level at 10 uM after 24 hrs by ELISA; format: functional, cell-based; in short: as §3
[13] = test system: MIA PaCa-2; test: Cell cycle arrest in multidrug-resistant human MIAPaCa2 cells assessed as accumulation at sub-G0/G1 phase after 48 hrs by propidium iodide staining based FACS flow cytometry (reference value: 1.17%); format: functional
[14] = test system: Dendritic cell; test: Immunostimulatory activity against wild type C57BL/6 mouse bone marrow dendritic cells assessed as increase in IL-12p40 level at 3 to 10 uM after 24 hrs by ELISA; format: functional, cell-based; in short: as §3
[15] = test system: MIA PaCa-2; test: Induction of apoptosis in multidrug-resistant human MIAPaCa2 cells assessed as early apoptotic cells after 48 hrs using AnnexinV-FITC conjugated 7- AAD staining by flow cytometry (reference value: 2.54%); format: functional
[16] = test system: Dendritic cell; test: Immunostimulatory activity against TLR9-deficient C57BL/6 mouse bone marrow dendritic cells assessed as increase in IL-12p40 level at 3 to 10 uM after 24 hrs by ELISA; format: functional, cell-based; in short: as §3
[17] = test system: MCF7; test: Cytotoxicity against human MCF7 cells assessed as cell viability after 48 hrs by MTT assay; format: functional, cell-based; in short: as §2
[18] = test system: MIA PaCa-2; test: Induction of apoptosis in multidrug-resistant human MIAPaCa2 cells assessed as late apoptotic cells after 48 hrs using AnnexinV-FITC conjugated 7- AAD staining by flow cytometry (reference value: 0.21%); format: functional
[19] = biological target: T1, Toll-like receptor 7 (Mus musculus) (UniProt P58681); test: Activation of TLR7 in C57BL/6 mouse bone marrow dendritic cells assessed as increase of IL6 production after 24 hrs by ELISA; format: cell-based
T1 sequence (whole entry): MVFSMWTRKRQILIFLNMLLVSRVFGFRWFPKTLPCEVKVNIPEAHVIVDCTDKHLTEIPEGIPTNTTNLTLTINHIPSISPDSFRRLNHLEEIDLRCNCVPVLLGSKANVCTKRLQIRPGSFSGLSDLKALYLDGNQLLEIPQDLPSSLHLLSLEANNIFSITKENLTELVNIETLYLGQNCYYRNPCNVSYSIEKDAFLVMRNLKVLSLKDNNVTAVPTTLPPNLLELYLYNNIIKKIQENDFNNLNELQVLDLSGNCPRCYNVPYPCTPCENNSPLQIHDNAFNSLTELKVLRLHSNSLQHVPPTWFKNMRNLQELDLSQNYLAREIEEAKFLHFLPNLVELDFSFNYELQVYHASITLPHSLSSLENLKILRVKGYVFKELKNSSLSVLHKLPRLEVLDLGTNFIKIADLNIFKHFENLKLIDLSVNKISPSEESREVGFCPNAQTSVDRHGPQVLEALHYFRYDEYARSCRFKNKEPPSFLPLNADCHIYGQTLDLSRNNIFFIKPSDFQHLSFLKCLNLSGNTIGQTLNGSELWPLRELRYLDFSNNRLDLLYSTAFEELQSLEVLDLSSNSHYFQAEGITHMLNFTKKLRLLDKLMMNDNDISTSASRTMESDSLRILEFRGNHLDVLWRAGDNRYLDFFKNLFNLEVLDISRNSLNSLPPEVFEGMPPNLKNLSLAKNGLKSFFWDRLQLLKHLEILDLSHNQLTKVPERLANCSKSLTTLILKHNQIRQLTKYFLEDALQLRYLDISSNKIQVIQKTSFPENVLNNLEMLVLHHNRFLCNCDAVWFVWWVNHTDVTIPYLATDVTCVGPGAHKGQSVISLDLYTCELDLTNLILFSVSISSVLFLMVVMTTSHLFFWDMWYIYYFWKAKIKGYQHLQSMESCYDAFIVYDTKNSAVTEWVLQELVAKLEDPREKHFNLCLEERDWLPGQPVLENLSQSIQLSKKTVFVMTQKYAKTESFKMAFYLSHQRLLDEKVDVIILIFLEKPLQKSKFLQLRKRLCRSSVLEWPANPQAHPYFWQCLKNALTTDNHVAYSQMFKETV
In short: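 Bone marrow dendritic cells from wild-type mice, left untreated or stimulated with two doses for 24 h. IL-6 in culture supernatants measured by ELISA. Mean SD of four mice per group.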

[20] = test system: HeLa; test: Cytotoxicity against human HeLa cells assessed as cell viability at 50 uM after 48 hrs by MTT assay; format: functional, cell-based; in short: as §1
[21] = test system: PANC-1; test: Cytotoxicity against human PANC1 cells assessed as cell viability at 50 uM after 48 hrs by MTT assay; format: functional, cell-based; in short: as §1
[22] = test system: MIA PaCa-2; test: Induction of apoptosis in multidrug-resistant human MIAPaCa2 cells assessed as increase in caspase-3/7 activity after 48 hrs by caspase-Glo 3/7 assay; format: functional, cell-based
In short: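 MiaPaCa-2 cells treated 48 h, with untreated and gemcitabine references. Caspase-3/7 activity measured. Run in triplicate.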

[23] = test system: Capan-2; test: Cytotoxicity against human Capan2 cells assessed as cell viability at 50 uM after 48 hrs by MTT assay; format: functional, cell-based; in short: as §1

COC(=O)c1nc(-c2cn(Cc3ccc4ccccc4c3)nn2)n(COCCOC(C)=O)n1
Activity [1]: inactive

COC(=O)c1nc(-c2cn(Cc3ccc4ccc5cccc6ccc3c4c56)nn2)n([C@@H]2O[C@H](COC(C)=O)[C@@H](OC(C)=O)[C@H]2OC(C)=O)n1
Activity [2]: inactive

COC(=O)c1nc(-c2cn(-c3ccc4ccc5cccc6ccc3c4c56)nn2)n(COCCOC(C)=O)n1
Activity [1]: inactive

COC(=O)c1nc(Nc2ccc3ccc4cccc5ccc2c3c45)n(COCCOC(C)=O)n1
Activity [1]: inactive

COC(=O)c1nc(-c2cn(Cc3ccc4ccc5cccc6ccc3c4c56)nn2)n(COCCOC(C)=O)n1
Activity [3]: Dose-dependent effect | IC50 ([3]; Capan-2, 48 h): ≤ 10 µM | Activity [4]: Dose-dependent effect | IC50 ([4]; PC-3, 48 h): ≤ 10 µM | Activity [5]: Active | fold change (FC) [6]: 15 | Activity [7]: 0.41% | Activity [2]: Dose-dependent effect | IC50 ([2]; MIA PaCa-2, 48 h): ≤ 10 µM | Activity [8]: Dose-dependent effect | IC50 ([8]; PANC-1, 48 h): ≤ 10 µM | Activity [9]: Active | Activity [10]: Dose-dependent effect | IC50 [10]: ≤ 10 µM | Activity [11]: Active | Activity [12]: inactive | Activity [13]: 36.9% | Activity [14]: Active | Activity [15]: 28.48% | Activity [16]: Active | Activity [17]: Dose-dependent effect | IC50 ([17]; MCF7, 48 h): ≤ 10 µM | Activity [18]: 22.44% | Activity [19]: Dose-dependent effect | Activity [20]: Active | Activity [1]: Active | Activity [21]: Active | Activity [22]: Active | Activity [23]: Active

COC(=O)c1nc(CCc2ccc3ccc4cccc5ccc2c3c45)n(COCCOC(C)=O)n1
Activity [1]: inactive

COC(=O)c1nc(-c2cn(Cc3ccccc3)nn2)n(COCCOC(C)=O)n1
Activity [1]: inactive

COC(=O)c1nc(C#Cc2ccc3ccc4cccc5ccc2c3c45)n(COCCOC(C)=O)n1
Activity [1]: inactive

Nc1ccn([C@@H]2O[C@H](CO)[C@@H](O)C2(F)F)c(=O)n1 [GEMCITABINE]
Activity [6]: Active | Activity [7]: 0.35% | Activity [13]: 7.9% | Activity [15]: 10.47% | Activity [18]: 0.86% | Activity [22]: Active

COC(=O)c1nc(-c2cn(Cc3ccc4cc5ccccc5cc4c3)nn2)n(COCCOC(C)=O)n1
Activity [1]: inactive

COC(=O)c1nc(-c2cn(Cc3ccc4ccc5cccc6ccc3c4c56)nn2)nn1COCCOC(C)=O
Activity [1]: inactive

NC(=O)c1nc(-c2cn(Cc3ccc4ccc5cccc6ccc3c4c56)nn2)n(COCCO)n1
Activity [2]: Active
